Consider 2 molecules from ChEMBL document CHEMBL2424574, “Structure-activity relationships and pharmacophore model of a noncompetitive pyrazoline containing class of GluN2C/GluN2D selective antagonists” (J Med Chem, 2013).

Calls of active or inactive are those of the source. The calls are words filed in the database; no cut-off is given here. Some results are limits rather than exact numbers.

One data set deals with Liver microsomes. Put plainly: Half life in human liver microsomes at 1 uM. In kind it is ADME, Microsome. A digest of the protocol:
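Human liver microsomes 0.5 mg/mL in 100 mM potassium phosphate pH 7.4 with 5 mM MgCl2 and 1 μM test compound. Preincubated 3 min at 37 °C, then started with 1 mM NADPH, with a testosterone control in parallel. Sampled at 0, 10, 20, 30 and 60 min and quenched in cold acetonitrile/water with formic acid and internal standard. Percent remaining by LC-MS/MS (MRM) versus time 0. t1/2 = 0.693/k from the ln-remaining slope; CLint = k/protein concentration.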
In general terms: Liver microsomes are vesicles of endoplasmic reticulum, rich in cytochrome P450 enzymes.

The target in data set [1] is Ionotropic glutamate receptor NMDA 1/2D (Homo sapiens) (UniProt Q05586+O15399). Conditions: Oocyte, 1 uM.
The species named for the next data set is Homo sapiens. Put plainly: Inhibition of GluN2D receptor L705F mutant (unknown origin).

For the molecule `O=C(O)CCC(=O)N1N=C(c2c(-c3ccc(Cl)cc3)c3ccccc3[nH]c2=O)CC1c1ccc(Cl)cc1` (racemic), in the data set on Liver microsomes, the t1/2 is above 1 h.
Broadly, the residual activity is what remains of the control signal, in per cent. In data set [1], `O=C(O)/C=C/C(=O)N1N=C(c2c(-c3ccc(Br)cc3)c3ccccc3[nH]c2=O)CC1c1ccc(Cl)cc1` (racemic) came in with a residual activity of 3.1%. For the same molecule, in the data set filed under Homo sapiens, the inhibition entry was “inactive”.
